Sampled rows, rich in hits. Any-hit rate of the full collection: about 1.3%.
PAD4 FP inh: human PAD4 inhibitors, primary screen, biochemical, fluorescence polarization, 1536-well format. recombinant PAD4, RCA probe fluorescence polarization. inhibition, % at 6.36 µM. hit rate 0.41% among 330,000;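 active = percent inhibition above a cutoff equal to the mean of all tested compounds plus 3 SD, cut at about 15% in these data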;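 also: 0% = PAD4 with RCA probe and DMSO and 100% = probe without PAD4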
RBBP9 inh: human RBBP9 inhibitors, primary screen, biochemical, fluorescence polarization, FP-Rh probe, HTS. Serine hydrolase RBBP9 (Homo sapiens), O75884. recombinant RBBP9. inhibition, % at 7.94 µM. hit rate 0.2% among 220,000;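 active = inhibition above the campaign mean of all tested compounds plus 3 SD, cut at about 14% in these data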;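 also: plate controls were DMSO wells with RBBP9 for no effect and wells lacking RBBP9 protein for full effect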
Target sequence (O75884 whole entry, looked up): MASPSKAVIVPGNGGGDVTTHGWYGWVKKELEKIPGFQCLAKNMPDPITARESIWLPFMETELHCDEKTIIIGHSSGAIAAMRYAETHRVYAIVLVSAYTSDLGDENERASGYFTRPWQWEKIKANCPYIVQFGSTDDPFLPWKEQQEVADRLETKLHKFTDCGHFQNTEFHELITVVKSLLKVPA
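Controls: DMSO-treated enzyme wells and wells lacking RBBP9 | Material: RBBP9 protein | Technique: Fluorescence polarization | Replication: Single well per compound, no replicates | Buffer or medium: Tris-NaCl-Pluronic buffer, pH 8.0 | Timing: 30 min compound preincubation, 45 min probe labeling, 25 °C | Read-out basis: Percent inhibition from mP, scaled between DMSO and no-protein wells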
PME-1 primary: PME-1 inhibitors via competitive probe labeling, primary screen, biochemical, fluorescence polarization, FP-Rh probe, HTS; recombinant PME-1; hit rate 0.53% among 320,000; Protein phosphatase methylesterase 1 (Homo sapiens), Q9Y570; inhibition, % at 5.9 µM;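 active = inhibition above the campaign mean of all compounds plus 3 SD, cut at about 26% in these data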;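 also: competitive labeling of PME-1 active site by serine hydrolase directed probe; 0% = PME-1 with DMSO and 100% = wells lacking PME-1 enzyme; inhibitors block probe labeling so polarization falls and inhibition rises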
Target sequence (Q9Y570 whole entry, looked up): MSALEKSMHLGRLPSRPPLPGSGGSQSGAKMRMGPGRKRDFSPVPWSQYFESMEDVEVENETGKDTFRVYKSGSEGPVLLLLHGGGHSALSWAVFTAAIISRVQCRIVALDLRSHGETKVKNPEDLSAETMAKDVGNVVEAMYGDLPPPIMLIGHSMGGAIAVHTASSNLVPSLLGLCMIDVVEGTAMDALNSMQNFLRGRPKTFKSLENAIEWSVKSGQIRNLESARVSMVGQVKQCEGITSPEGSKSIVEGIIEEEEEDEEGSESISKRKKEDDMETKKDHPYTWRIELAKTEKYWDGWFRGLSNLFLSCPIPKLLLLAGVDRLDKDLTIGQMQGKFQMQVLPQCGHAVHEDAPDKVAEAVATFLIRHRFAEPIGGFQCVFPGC
Fam108B inh: mouse Fam108B serine hydrolase inhibitors, primary screen, counter-screen for RBBP9 inhibitor project, biochemical, fluorescence polarization | AID 1947, 2009 | inhibition, % at 9.51 µM | hit rate 0.33% among 300,000 | recombinant Fam108B, FP-Rh probe fluorescence polarization;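 active = inhibition above the screen mean inhibition plus 3 SD, computed separately per campaign, cut at about 18% in these data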;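 also: inhibitors lower polarization as less probe binds the enzyme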
LYPLA1 inh: LYPLA1 inhibitors, primary screen, counter-screen for PME1 inhibitor project, biochemical, fluorescence polarization, FP-Rh probe ABPP. Acyl-protein thioesterase 1 (Homo sapiens), O75608. recombinant LYPLA1. inhibition, % at 5.9 µM. hit rate 0.16% among 320,000. AID 2174, 2009;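 active = inhibition above the mean of all tested compounds plus 3 SD, set per campaign, cut at about 14% in these data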;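 also: inhibitors block serine hydrolase probe labeling of LYPLA1 so polarization falls; 0% = enzyme with DMSO and 100% = wells lacking LYPLA1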
LYPLA2 inh: LYPLA2 inhibitors, primary screen, counter-screen for PME1 inhibitor project, biochemical, fluorescence polarization, FP-Rh probe ABPP | Acyl-protein thioesterase 2 (Homo sapiens), O95372 | recombinant LYPLA2 | inhibition, % at 5.9 µM | hit rate 0.38% among 320,000 | AID 2177, 2009;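 active = inhibition above the screen-wide mean plus 3 SD, limit set per campaign, cut at about 26% in these data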;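 also: 0% = LYPLA2 with DMSO and 100% = wells lacking LYPLA2 enzyme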
LYPLA2 confirm: LYPLA2 inhibitors, retest, confirmation, counter-screen for PME1 inhibitor project, biochemical, fluorescence polarization, FP-Rh probe ABPP; inhibition, % at 5.9 µM; hit rate 72% among 1,100; shares compounds with LYPLA2 inh; recombinant LYPLA2;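 active = mean inhibition across replicates above the hit cutoff set in the primary screen, cut at about 26% in these data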;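 also: blocked labeling of the enzyme by serine hydrolase FP-Rh probe lowers polarization; 0% = enzyme with DMSO and 100% = wells lacking LYPLA2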
PAD4 FP conf: human PAD4 inhibitors, confirmation, biochemical, fluorescence polarization. AID 488796, 2010. inhibition, % at 6.36 µM. hit rate 28% among 1,200. recombinant PAD4, RCA probe fluorescence polarization. shares compounds with PAD4 FP inh;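 active = mean inhibition across replicates above the hit cutoff set by the earlier primary screen, cut at about 15% in these data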;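 also: inhibitors block active-site labeling by the probe so polarization falls; 0% = PAD4 with probe and DMSO and 100% = probe without PAD4 enzyme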
The depositor's hits bear a star.

CCOc1ncccc1C(=O)OCC(=O)Nc1cc(C)ccc1C was read as PAD4 FP inh 0, RBBP9 inh -5, PME-1 primary 4, Fam108B inh 3, LYPLA1 inh 7 and LYPLA2 inh 0.
`O=C(Cn1cnc2ccccc2c1=O)c1ccc2ccccc2c1` gave PAD4 FP inh -2, RBBP9 inh 3, PME-1 primary -2, Fam108B inh 2, LYPLA1 inh -1, LYPLA2 inh 27* and LYPLA2 confirm 25.
`COc1ccc(-n2c(=S)[nH]c3ncccc3c2=O)cc1` gave PAD4 FP inh 0, RBBP9 inh -6, PME-1 primary 0, Fam108B inh 1, LYPLA1 inh 1 and LYPLA2 inh -7.
Screening Cc1cc(=O)n(-c2ccccc2Cl)[nH]1 returned PAD4 FP inh 33*, RBBP9 inh -2, PME-1 primary -1, Fam108B inh 1, LYPLA1 inh 4, LYPLA2 inh 4 and PAD4 FP conf 4.
`COc1ccc(N2CCN(C(=O)C3CCN(S(=O)(=O)c4ccc5c(c4)oc(=O)n5C)CC3)CC2)cc1` gave PAD4 FP inh 2, PME-1 primary 4, Fam108B inh 2, LYPLA1 inh 3, LYPLA2 inh 32* and LYPLA2 confirm 41*.
For O=c1cc(-c2ccccc2Cl)oc2c([N+](=O)[O-])c(O)cc(O)c12 the results were PAD4 FP inh -3, RBBP9 inh -5, PME-1 primary 2, Fam108B inh 5, LYPLA1 inh -7 and LYPLA2 inh 0.
Screening O=C(O)CN1C(=O)/C(=C\c2cc(Br)ccc2OCc2ccc([N+](=O)[O-])cc2)SC1=S returned PAD4 FP inh -5, PME-1 primary 15, Fam108B inh 13, LYPLA1 inh 2, LYPLA2 inh 62* and LYPLA2 confirm 64*.
For Cc1nc2sc(C(c3ccc(Cl)cc3)N3CCN(c4ccccc4F)CC3)c(O)n2n1 (stereo not drawn) the results were PAD4 FP inh 0, RBBP9 inh -4, PME-1 primary -6, Fam108B inh -2, LYPLA1 inh 5, LYPLA2 inh 29* and LYPLA2 confirm 30*.
For COc1ccc(C(=O)c2nccc3cc(OC)c(OC)cc23)cc1OC the results were PAD4 FP inh 61*, PME-1 primary 22, LYPLA1 inh 9, LYPLA2 inh 26*, LYPLA2 confirm 17 and PAD4 FP conf 25*.
For Cc1cccc(Sc2ccc([N+](=O)[O-])cn2)c1 the results were PAD4 FP inh 1, RBBP9 inh -7, PME-1 primary 3, Fam108B inh -1, LYPLA1 inh 0, LYPLA2 inh 29* and LYPLA2 confirm 28*.
`CCN(CC(=O)NCc1ccc(Cl)cc1)C(=O)c1cc(S(=O)(=O)N2CCOCC2)ccc1C` gave PAD4 FP inh 1.
For OCCN(CCO)c1ccc2ccccc2c1 the results were PAD4 FP inh 0, RBBP9 inh -9, PME-1 primary 10, Fam108B inh 3, LYPLA1 inh 1 and LYPLA2 inh 7.
Cc1cc(C(=O)COc2cccnc2[N+](=O)[O-])c(C)n1-c1ccccc1F was read as PAD4 FP inh -11, RBBP9 inh -3, PME-1 primary 3, Fam108B inh 0, LYPLA1 inh 2, LYPLA2 inh 28* and LYPLA2 confirm 25.
`CC(=O)c1ccc(N2CCN(C(=O)/C=C/c3ccc4ccccc4n3)CC2)cc1` gave PAD4 FP inh -4, RBBP9 inh 2, PME-1 primary -1, Fam108B inh 1, LYPLA1 inh 6, LYPLA2 inh 33* and LYPLA2 confirm 39*.
For COc1ncnc2c1NC1=C(S2)C(=NCCC(=O)O)CC(C)(C)C1 the results were PAD4 FP inh 20*, RBBP9 inh -10, PME-1 primary 4, Fam108B inh 0, LYPLA1 inh 10, LYPLA2 inh 7 and PAD4 FP conf 24*.
`COc1cccc(C2C(C(=O)Nc3ccccc3)=C(C)N=c3s/c(=C/c4ccc(OCC(=O)O)cc4)c(=O)n32)c1` (stereo not drawn) gave PAD4 FP inh 19*, RBBP9 inh -9, PME-1 primary -14, Fam108B inh -13, LYPLA1 inh -9, LYPLA2 inh -11 and PAD4 FP conf 3.
Cc1ccc(S(=O)(=O)CCC(=O)N2CCN(c3ccc([N+](=O)[O-])cc3)CC2)cc1 was read as PAD4 FP inh -2, PME-1 primary 6, Fam108B inh -2, LYPLA1 inh 9, LYPLA2 inh 39* and LYPLA2 confirm 35*.
For O=C(OCc1ccc([N+](=O)[O-])cc1)c1cc(S(=O)(=O)N2CCCCC2)ccc1N1CCOCC1 the results were PAD4 FP inh 2, PME-1 primary -1, Fam108B inh 0, LYPLA1 inh 2, LYPLA2 inh 27* and LYPLA2 confirm 33*.
Cc1cccc(C(=O)N2CCN(c3ccc(C(F)(F)F)cn3)CC2)c1C was read as PAD4 FP inh -5, RBBP9 inh -5, PME-1 primary 7, Fam108B inh 2, LYPLA1 inh 0 and LYPLA2 inh 1.
Fc1ccc(/C=N/N2CCN(Cc3ccccc3)CC2)cc1 was read as PAD4 FP inh -4, PME-1 primary -1, Fam108B inh -1, LYPLA1 inh 2 and LYPLA2 inh 6.
`C/C(=C\C(=O)O)C12CC3CC(CC(C3)C1)C2` gave PAD4 FP inh -4, RBBP9 inh -7, PME-1 primary 1, Fam108B inh -3, LYPLA1 inh 3 and LYPLA2 inh 0.
Screening COc1ccc(/C=C2\C(=O)N(c3nc(-c4ccc(Br)cc4)cs3)N=C2c2ccccc2)cc1 returned RBBP9 inh -6.
For O=S(=O)(CCSc1nc2ccccc2o1)c1nc2ccccc2s1 the results were PAD4 FP inh 17*, RBBP9 inh 2, PME-1 primary 8, Fam108B inh 0, LYPLA1 inh 0, LYPLA2 inh 1 and PAD4 FP conf 16*.
`O=[N+]([O-])c1ccc(CN2CCN(c3ccc([N+](=O)[O-])cc3)CC2)cc1` gave PAD4 FP inh 4, PME-1 primary -2, Fam108B inh 1, LYPLA1 inh 8, LYPLA2 inh 47* and LYPLA2 confirm 31*.

Source: PubChem (The Scripps Research Institute Molecular Screening Center)
